Results from PMC9393037 (International Journal of Nanomedicine, 2022).

Legend:
In vitro release study = assay type: physicochemical; conditions: PBS pH = 7.4 and pH = 5, 1% SDS, 37 ℃
Summary of the method: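 Test compound-loaded micelles or free test compound were placed in a pre-soaked dialysis bag (MWCO 500) immersed in PBS containing 1% (w/v) SDS at pH 7.4 or pH 5. Bags were shaken at 200 rpm at 37 ℃. Outside medium was sampled at 0.5, 1, 2, 4, 6, 8, 12, 24 and 48 h and replaced with fresh PBS. Cumulative release was tracked.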

[1] = Tissue distribution and targeting evaluation after i.v. administration to mice; assay type: in vivo, ICR mice; conditions: for Cmax: male, ICR, mouse, iv, 2.8 mg/kg
Summary of the method: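 Male ICR mice (6-8 weeks, 27-28 g) received 2.8 mg/kg i.v. as free compound or micelles. Four mice were killed per time point (0.17, 0.5, 1, 2 h), and heart, liver, lung, kidney and brain were collected. Tissues were rinsed, weighed, homogenised in cold saline (1:2 w/v), centrifuged, and supernatants assayed by LC-MS/MS.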

MCAO mice [2] = experiment: MCAO model: Nissl, TUNEL and LC3 immunofluorescence staining of brain sections; assay type: in vivo, C57BL/6 mice; conditions: i.v. for 7 days
[3] = Pharmacokinetics after single i.v. administration to rats; assay type: in vivo, Sprague Dawley rats
Summary of the method: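 Male Sprague Dawley rats (7-9 weeks, 240-260 g), six per group, were fasted overnight. Each received one tail-vein dose of 2 mg/kg as free compound (saline with 30% propylene glycol) or micelles. Jugular blood was drawn into heparinised tubes at 0.03–8 h, and plasma was separated at 4 ℃. Samples were quantified by validated LC-ESI-MS/MS, and PK parameters were calculated; mean ± SD.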

MCAO mice [4] = experiment: MCAO model: behavioural tests; assay type: in vivo, C57BL/6 mice; conditions: i.v. for 7 days, seventh day after the operation
Summary of the method: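 Male C57BL/6 mice (6-8 weeks, 24-26 g), four per group, were anaesthetised with 5% chloral hydrate i.p. The right CCA/ECA/ICA were exposed, and a monofilament was placed and removed after 1 h for reperfusion; sham mice had no monofilament. Dosing was i.v. for 7 days: free compound 3 mg/kg, micelles 1 or 3 mg/kg, edaravone 3 mg/kg. A blinded investigator scored Longa on days 1 and 7.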

[5] = Sprague Dawley, rat, plasma, iv, 2 mg/kg

- cumulative release (In vitro release study; in eight hours): ~90%
- cumulative release (In vitro release study; within the first four hours): More than 60%
- Cmax ([1]; brain): 21.7 ± 3.45 ng/g
- Cmax ([1]; heart): 69.2 ± 10.5 ng/g
- Cmax ([1]; kidney): 713 ± 35 ng/g
- Cmax ([1]; liver): 574 ± 137 ng/g
- Cmax ([1]; lung): 179 ± 31.4 ng/g
- detectability of ISL in tissues 1 h after administration ([1]; mice, i.v. 2.8 mg/kg, 1 h): could not be detected
- AUC ([1]; mice, i.v. 2.8 mg/kg, Brain): 8.34 ± 0.61 ng·h/g
- AUC ([1]; mice, i.v. 2.8 mg/kg, Heart): 18.66 ± 2.11 ng·h/g
- AUC ([1]; mice, i.v. 2.8 mg/kg, Kidney): 174.7 ± 9.70 ng·h/g
- AUC ([1]; mice, i.v. 2.8 mg/kg, Liver): 207.70 ± 28.50 ng·h/g
- AUC ([1]; mice, i.v. 2.8 mg/kg, Lung): 55.24 ± 6.28 ng·h/g
- AUC(0-inf) [3, 5]: 373 ± 106 ng·h/mL
- AUC(0-t) [3, 5]: 307 ± 92.5 ng·h/mL
- MRT last [3, 5]: 10.2 ± 1.8 min
- clearance [3, 5]: 96.3 mL/min/kg
- detectability of ISL in plasma over time ([3]; rats, single i.v. 2 mg/kg): could not be detected after 2 hours
- CL (clearance rate) ([3]; rats, single i.v. 2 mg/kg, plasma ISL): 96.3 ± 29 mL/min/kg
SMILES: O=C(/C=C/c1ccc(O)cc1)c1ccc(O)cc1O [ISL, (e)-1-(2,4-dihydroxyphenyl)-3-(4-hydroxyphenyl) −2-propen-1-one]
- Nissl staining of neurons (Nissl bodies) (MCAO mice [2]): not significantly different from that in the model group
- number of positive cells expressing the LC3 protein (MCAO mice [2]): less than that in the model group and more than that in the ISL-M group
- number of positive cells stained with the TUNEL (MCAO mice [2]): less than that in the model group and more than that in the ISL-M group
- neurological scores (Longa scores) compared with the MCAO model group (MCAO mice [4]): significantly decreased
